Measurements: ChEMBL document CHEMBL1154414, “In vitro and in vivo activities of T-705 against arenavirus and bunyavirus infections” (Antimicrob Agents Chemother, 2007)

Key:
Punta Toro virus [1] = experiment: Antiviral activity against 5000 PFU Punta Toro virus Adames infected C57BL/6 mouse assessed as animals with detectable virus level in liver at 30 mg/kg, po twice daily administered 24 hrs post viral challenge measured on day 3 of viral infection; format: functional
Method in brief: (§1)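 Mice were infected subcutaneously with PTV and dosed by oral gavage twice daily; 5 per group (10 placebo) were killed on day 3 or 4. Liver homogenate or serum was serially diluted onto triplicate LLC-MK2 monolayers, and CPE was read 6–8 days later. 50% endpoints gave log10 CCID50 per 0.1 g liver or 0.1 ml serum. Detection range was 2.8–9.5; undetectable samples were assigned <2.8.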

Punta Toro virus [2] = experiment: Antiviral activity against 5000 PFU Punta Toro virus Adames infected C57BL/6 mouse assessed as animals with detectable virus level in serum at 10 mg/kg, po twice daily administered 24 hrs post viral challenge measured on day 3 of viral infection; format: functional; method in brief: as §1
Punta Toro virus [3] = experiment: Antiviral activity against 50 PFU Punta Toro virus Adames infected C57BL/6 mouse assessed as mean day of death at 30 mg/kg, po twice daily for 5 days administered 24 hrs post viral challenge; format: functional
Method in brief: (§2)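 Groups of 15 mice (25–30 placebo) were inoculated subcutaneously with PTV. Drug in 0.4% carboxymethylcellulose was given by oral gavage twice daily.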

Punta Toro virus [4] = experiment: Antiviral activity against 50 PFU Punta Toro virus Adames infected C57BL/6 mouse assessed as animals with detectable virus level in liver at 10 mg/kg, po twice daily administered 24 hrs post viral challenge measured on day 3 of viral infection; format: functional
Method in brief: (§3)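 T-705 was suspended in 0.4% carboxymethylcellulose and given by oral gavage twice daily. Mice were infected subcutaneously with PTV. Five mice per group (10 placebo) were sacrificed on day 3 or 4. Liver homogenate or serum was serially diluted onto triplicate LLC-MK2 monolayers, and CPE was read at 6–8 days. The detection limit was 2.8 log10 CCID50 per 0.1 g liver or 0.1 ml serum.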

Punta Toro virus [5] = experiment: Antiviral activity against Punta Toro virus Adames assessed as inhibition of virus-induced visual cytopathic effect after 3 to 5 days; format: functional, organism-based
Method in brief: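 Virus in medium with 2% FBS was used at the CCID50 that gave maximal CPE. Half-log drug dilutions (DMSO stock, ≤1% DMSO at the top concentration) were added at infection. EC50 was derived by regression analysis.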

Pichinde virus [6] = experiment: Antiviral activity against Pichinde virus An 4763 infected Syrian golden hamster assessed as animals with detectable virus level in serum at 20 mg/kg, po twice daily for 7 days administered 24 hrs post viral-challenge measured on day 7 of viral infection; format: functional
Method in brief: (§4)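 Hamsters (groups of 15, placebo 25-30) were dosed orally by gavage twice daily (drug suspended in 0.4% CMC) after bilateral intraperitoneal challenge with 65 PFU. Five per group were killed on day 7. Liver homogenate or serum was serially diluted onto triplicate B-SC-1 wells, CPE was read at 6-8 days, and the 50% endpoint was taken. Range was 2.8-9.5 log10 CCID50/0.1 g or 0.1 ml, with undetectable assigned <2.8.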

Pichinde virus [7] = experiment: Antiviral activity against Pichinde virus An 4763 infected Syrian golden hamster assessed as mean serum ALT levels at 20 mg/kg, po twice daily for 7 days administered 24 hrs post viral-challenge measured on day 7 of viral infection; format: functional
Method in brief: (§5)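 Hamsters were challenged intraperitoneally (bilateral, 65 PFU) and given twice-daily oral gavage doses (0.4% CMC vehicle). Five per group were sacrificed on day 7 and serum was collected. Serum ALT activity was measured by kinetic assay. Three sham-infected animals set the baselines.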

Pichinde virus [8] = experiment: Antiviral activity against Pichinde virus An 4763 infected Syrian golden hamster assessed as mean serum ALT levels at 50 mg/kg, po twice daily for 7 days administered 72 hrs post viral-challenge measured on day 7 of viral infection measured on day 7 of viral infection; format: functional; method in brief: as §5
Pichinde virus [9] = experiment: Antiviral activity against Pichinde virus An 4763 infected Syrian golden hamster assessed as mean day of death at 20 mg/kg, po twice daily for 7 days administered 72 hrs post viral-challenge measured on day 7 of viral infection; format: functional
Method in brief: (§6)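 Groups of 15 hamsters (placebo 25-30) were challenged intraperitoneally (bilateral, 65 PFU) and dosed twice daily by oral gavage in 0.4% CMC for 5 to 7 days.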

Pichinde virus [10] = experiment: Antiviral activity against Pichinde virus An 4763 infected Syrian golden hamster assessed as mean viral titer per 0.1 g of liver at 50 mg/kg, po twice daily for 7 days administered 72 hrs post viral-challenge measured on day 7 of viral infection; format: functional; method in brief: as §4
Pichinde virus [11] = experiment: Antiviral activity against Pichinde virus An 4763 infected Syrian golden hamster assessed as animals with detectable virus level in liver at 20 mg/kg, po twice daily for 7 days administered 72 hrs post viral-challenge measured on day 7 of viral infection; format: functional; method in brief: as §4
Pichinde virus [12] = experiment: Antiviral activity against Pichinde virus An 4763 infected Syrian golden hamster assessed as mean viral titer per 0.1 mL of serum at 50 mg/kg, po twice daily for 7 days administered 72 hrs post viral-challenge measured on day 7 of viral infection; format: functional; method in brief: as §4
Punta Toro virus [13] = experiment: Antiviral activity against 500 PFU Punta Toro virus Adames infected C57BL/6 mouse assessed as mean day of death at 10 mg/kg, po twice daily for 5 days administered 24 hrs post viral challenge; format: functional; method in brief: as §2
Punta Toro virus [14] = experiment: Antiviral activity against 500 PFU Punta Toro virus Adames infected C57BL/6 mouse assessed as animals with detectable virus level in liver at 30 mg/kg, po twice daily administered 24 hrs post viral challenge measured on day 3 of viral infection; format: functional; method in brief: as §3
Punta Toro virus [15] = experiment: Antiviral activity against 500 PFU Punta Toro virus Adames infected C57BL/6 mouse assessed as animals with detectable virus level in serum at 10 mg/kg, po twice daily administered 24 hrs post viral challenge measured on day 3 of viral infection; format: functional; method in brief: as §3
Punta Toro virus [16] = experiment: Antiviral activity against 500 PFU Punta Toro virus Adames infected C57BL/6 mouse assessed as mean serum ALT levels at 10 mg/kg, po twice daily administered 24 hrs post viral challenge measured on day 3 of viral infection; format: functional
Method in brief: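 Subcutaneous PTV infection was followed by oral gavage twice daily with drug suspended in 0.4% CMC. Serum was collected from 5 sacrificed mice per group (10 placebo) on day 3 or 4. ALT activity was measured by kinetic assay, and sham-infected mice set the baselines.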

Punta Toro virus [17] = experiment: Antiviral activity against Punta Toro virus Adames infected Syrian golden hamster assessed as animals with detectable virus level in serum at 30 mg/kg, […] measured on day 4 of viral infection; format: functional; conditions: route oral
Pichinde virus [18] = experiment: Antiviral activity against Pichinde virus An 4763 infected Syrian golden hamster assessed as mean viral titer per 0.1 mL of serum at 40 mg/kg, po twice daily for 7 days administered 4 hrs before viral-challenge measured on day 7 of viral infection; format: functional
Pichinde virus [19] = experiment: Antiviral activity against Pichinde virus An 4763 infected Syrian golden hamster assessed as mean serum ALT levels at 40 mg/kg, po twice daily for 7 days administered 4 hrs before viral-challenge measured on day 7 of viral infection; format: functional; method in brief: as §5
Pichinde virus [20] = experiment: Antiviral activity against Pichinde virus An 4763 infected Syrian golden hamster assessed as mean day of death at 50 mg/kg, po twice daily for 7 days administered 24 hrs post viral-challenge; format: functional; method in brief: as §6
Pichinde virus [21] = experiment: Antiviral activity against Pichinde virus An 4763 infected Syrian golden hamster assessed as animals with detectable virus level in liver at 50 mg/kg, po twice daily for 7 days administered 24 hrs post viral-challenge measured on day 7 of viral infection; format: functional; method in brief: as §4
Punta Toro virus [22] = experiment: Antiviral activity against 5000 PFU Punta Toro virus Adames infected C57BL/6 mouse assessed as animals with detectable virus level in serum at 30 mg/kg, po twice daily administered 24 hrs post viral challenge measured on day 3 of viral infection; format: functional; method in brief: as §1

Compound NC(=O)c1nc(F)cnc1O [FAVIPIRAVIR] has an Activity (Punta Toro virus [1]) of 20%, an Activity (Punta Toro virus [2]) of 80% and an Activity (Punta Toro virus [3]) of over 21 days. It also gave an Activity (Punta Toro virus [4]) of 0%, an EC50 (Punta Toro virus [5]) of 191 µM and an Activity (Pichinde virus [6]) of 100%. It also gave an Activity (Pichinde virus [7]) of 1583 IU/L, an Activity (Pichinde virus [8]) of 411 IU/L and an Activity (Pichinde virus [9]) of 8.1 days. The log10CCID50 (Pichinde virus [10]) was 6.8, the Activity (Pichinde virus [11]) was 100% and the log10CCID50 (Pichinde virus [12]) was 6.6. It also gave an Activity (Punta Toro virus [13]) of 4.7 days, an Activity (Punta Toro virus [14]) of 60% and an Activity (Punta Toro virus [15]) of 100%. For the same compound, the Activity (Punta Toro virus [16]) was 3302 IU/L, the Activity (Punta Toro virus [17]) was 40% and the log10CCID50 (Pichinde virus [18]) was under 3. For the same compound, the Activity (Pichinde virus [19]) was 30 IU/L, the Activity (Pichinde virus [20]) was over 21 days and the Activity (Pichinde virus [21]) was 100%. The Activity (Punta Toro virus [22]) was 80%.

In the case of NC(=O)c1ncn([C@@H]2O[C@H](CO)[C@@H](O)[C@H]2O)n1 [RIBAVIRIN], the Activity (Punta Toro virus [1]) is reported as 20%, the Activity (Punta Toro virus [2]) is reported as 100% and the Activity (Punta Toro virus [3]) is reported as over 21 days. The Activity (Punta Toro virus [4]) was 40%, the EC50 (Punta Toro virus [5]) was 172 µM and the Activity (Pichinde virus [6]) was 80%. The Activity (Pichinde virus [7]) was 24 IU/L, the Activity (Pichinde virus [8]) was 15 IU/L and the Activity (Pichinde virus [9]) was 18.3 days. The log10CCID50 (Pichinde virus [10]) was 6.5, the Activity (Pichinde virus [11]) was 100% and the log10CCID50 (Pichinde virus [12]) was 6. The Activity (Punta Toro virus [13]) was 5 days, the Activity (Punta Toro virus [14]) was 60% and the Activity (Punta Toro virus [15]) was 100%. For the same compound, the Activity (Punta Toro virus [16]) was 2150 IU/L, the Activity (Punta Toro virus [17]) was 0% and the log10CCID50 (Pichinde virus [18]) was under 3. The Activity (Pichinde virus [19]) was 30 IU/L, the Activity (Pichinde virus [20]) was over 21 days and the Activity (Pichinde virus [21]) was 100%. It also gave an Activity (Punta Toro virus [22]) of 60%.
